The source of these data is ChEMBL document CHEMBL2062372, “Biotin analogues with antibacterial activity are potent inhibitors of biotin protein ligase” (ACS Med Chem Lett, 2012).

Data set [1] can be described thus: Displacement of [3H]-biotin from Escherichia coli BPL after 20 mins by scintillation counting. In a few lines:
(§1)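 Purified recombinant BPL was tested in an in vitro biotinylation assay that measured incorporation of radiolabeled biotin into protein. Ki is reported where inhibition was seen, as the mean (standard error) of three independent experiments.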
For orientation: Displacement assays read how much labelled ligand stays bound in the presence of the test substance.

A short description of data set [2]: Displacement of [3H]-biotin from Staphylococcus aureus BPL after 20 mins by scintillation counting. The method, boiled down:
as §1

The target in another data set is T1, Biotin--protein ligase (Homo sapiens, UniProt P50747).
T1 sequence (P50747 whole entry): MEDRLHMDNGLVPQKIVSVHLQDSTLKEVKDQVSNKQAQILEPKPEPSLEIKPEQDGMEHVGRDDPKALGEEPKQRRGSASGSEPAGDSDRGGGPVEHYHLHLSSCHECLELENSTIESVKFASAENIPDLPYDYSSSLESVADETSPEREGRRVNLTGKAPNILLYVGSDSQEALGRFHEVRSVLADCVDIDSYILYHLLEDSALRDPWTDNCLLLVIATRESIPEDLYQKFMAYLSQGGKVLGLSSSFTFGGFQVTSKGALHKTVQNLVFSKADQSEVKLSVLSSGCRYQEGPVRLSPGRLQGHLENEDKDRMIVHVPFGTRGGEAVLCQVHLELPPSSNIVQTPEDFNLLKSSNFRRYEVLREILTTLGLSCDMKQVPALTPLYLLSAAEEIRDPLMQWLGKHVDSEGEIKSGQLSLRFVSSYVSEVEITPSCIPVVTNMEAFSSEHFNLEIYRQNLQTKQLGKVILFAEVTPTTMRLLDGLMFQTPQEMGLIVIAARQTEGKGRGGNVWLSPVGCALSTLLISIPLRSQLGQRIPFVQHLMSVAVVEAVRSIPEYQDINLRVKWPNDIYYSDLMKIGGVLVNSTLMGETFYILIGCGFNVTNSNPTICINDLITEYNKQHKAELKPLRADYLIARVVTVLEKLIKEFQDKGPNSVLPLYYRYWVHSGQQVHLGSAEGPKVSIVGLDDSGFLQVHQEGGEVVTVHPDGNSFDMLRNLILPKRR
The data set is described as follows: Displacement of [3H]-biotin from human BPL after 20 mins by scintillation counting. The method, boiled down:
as §1

In a further data set the test system is HepG2. Put plainly: Cytotoxicity against human HepG2 cells assessed as change in metabolic activity at 64 ug/ml after 24 to 48 hrs by WST1 assay. The format is ADME, cell-based. (In general: Tetrazolium dyes change colour on reduction, which living cells bring about.)
Data set [3] can be described thus: Selectivity ratio of Ki for human BPL to Ki for Staphylococcus aureus BPL. In a few lines:
(§2)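 Selectivity is the ratio of Ki values from the radiolabeled-biotin incorporation assay with purified recombinant BPLs. Each Ki is the mean of three independent experiments.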

The test system of the next data set is Staphylococcus. Put plainly: Antibacterial activity against coagulase-negative Staphylococcus after 16 to 24 hrs by broth microdilution method. It counts as functional. On the technique in general: Dilution methods test growth across graded concentrations, often in twofold steps.
Data set [4] concerns Staphylococcus aureus. The data set is described as follows: Antibacterial activity against methicillin-resistant Staphylococcus aureus after 16 to 24 hrs by broth microdilution method. The format is functional.
The nature of data set [5]: Binding affinity to Staphylococcus aureus BPL by surface plasmon resonance. In a few lines:
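S. aureus BPL was immobilized on the SPR surface, with varying inhibitor concentrations in the running buffer. Ka and kd come from the sensorgrams. KD was calculated from steady-state affinity where on and off rates were too fast for kinetic evaluation.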

Data set [6] relates to Staphylococcus aureus. Put plainly: Antibacterial activity against methicillin-susceptible Staphylococcus aureus after 16 to 24 hrs by broth microdilution method. The format is functional.
The nature of data set [7]: Selectivity ratio of Ki for Escherichia coli BPL to Ki for Staphylococcus aureus BPL. In a few lines:
as §2

Data set [8] in a line: Selectivity ratio of Ki for Escherichia coli BPL to Ki for human BPL. The method, boiled down:
as §2

pKd, pKi: −log10 of the molar value. ≈ marks a conversion by molar mass, not a printed value.

Take `O=C1N[C@H]2[C@H](CS[C@H]2CCCCCCO)N1`: the pKi (in data set [1]; in data set [2]; at Biotin--protein ligase) was less than 4.70 throughout. For the same molecule, the Activity result with HepG2 was “Non-toxic”.

Turning to `NCCCCC[C@@H]1SC[C@@H]2NC(=O)N[C@@H]21`, the pKi (in data set [1]; in [2]; on Biotin--protein ligase) was less than 4.70 throughout.

As to `C#CCCCC[C@@H]1SC[C@@H]2NC(=O)N[C@@H]21`, the Ratio Ki in data set [3] stood at 2.5; in data set [7], 11.3; in [8], 4.5. Also, the MIC50 (as a rule, the lowest concentration that inhibits either 50% of growth or 50% of the strains tested, depending on the study) with Staphylococcus turned out to be 4 µg/mL (≈ 17.8 µM); in the data set with Staphylococcus aureus [4] it was 8 µg/mL (≈ 35.7 µM); against Staphylococcus aureus [6] it was 8 µg/mL (≈ 35.7 µM). Moreover, the MIC90 – broadly, an inhibitory concentration at the 90% level, which refers to growth in some studies and to a panel of isolates in others – against Staphylococcus is 8 µg/mL (≈ 35.7 µM); in the data set with Staphylococcus aureus [4] it was 16 µg/mL (≈ 71.3 µM); against Staphylococcus aureus [6] it was 16 µg/mL (≈ 71.3 µM). Besides, the pKd (usually −log10 of the Kd, conventionally taken in molar units) in [5] is 7.10. Also, the values for the pKi (in data set [1]; in data set [2]; on Biotin--protein ligase) were 6.05, 7.10 and 6.70, respectively. Also, the Activity entry with HepG2 is listed as “Non-toxic”.

In the case of `NCCCC[C@@H]1SC[C@@H]2NC(=O)N[C@@H]21`, the pKi (in data set [1]; in [2]; on Biotin--protein ligase) was less than 4.70 throughout.

As for `O=C1N[C@H]2[C@H](CS[C@H]2CCCCCO)N1`, the results for the Ratio Ki in data set [3], in data set [7] and in data set [8] were 1.1, 1.2 and 1, respectively. For the same molecule, the pKd in data set [5] was 5.60. For the same molecule, the pKi (usually −log10 of the Ki, conventionally taken in molar units) is 5.40 in data set [1], 5.47 in data set [2] and 5.41 on Biotin--protein ligase.

Regarding `CCCCCC[C@@H]1SC[C@@H]2NC(=O)N[C@@H]21`, the figures for the Ratio Ki in [3], in [7] and in data set [8] were 12.4, 14 and 1.1, respectively. Besides, the pKi was 5.14 in [1], 6.28 in data set [2] and 5.19 at Biotin--protein ligase. In the data set on HepG2, the Activity result was “Non-toxic”.

As to `C#CCCCCC[C@@H]1SC[C@@H]2NC(=O)N[C@@H]21`, the Ratio Ki turned out to be 11.7 in [3], 24.4 in data set [7] and 2.1 in [8]. Also, the pKi is 5.13 in data set [1], 6.52 in [2] and 5.46 on Biotin--protein ligase. In addition, in the data set on HepG2, the Activity entry is “Non-toxic”.

Regarding `C#CCCCCCC[C@@H]1SC[C@@H]2NC(=O)N[C@@H]21`, the Ratio Ki in [3] was determined as 5; in [7], 8.3; in data set [8], 1.7. The pKi in data set [1] was 4.70; in [2], 5.62; at Biotin--protein ligase it was 4.92. In the data set with HepG2, the Activity entry is recorded as “Non-toxic”.

As for `CCCCC[C@@H]1SC[C@@H]2NC(=O)N[C@@H]21`, the figures for the Ratio Ki in data set [3], in data set [7] and in [8] were 2.8, 22 and 7.9, respectively. Also, the results for the MIC50 against Staphylococcus, against Staphylococcus aureus [4] and in the data set with Staphylococcus aureus [6] were 2 µg/mL (≈ 9.33 µM), 8 µg/mL (≈ 37.3 µM) and 8 µg/mL (≈ 37.3 µM), respectively. Also, the MIC90 came to 8 µg/mL (≈ 37.3 µM) against Staphylococcus, 16 µg/mL (≈ 74.6 µM) against Staphylococcus aureus [4] and 16 µg/mL (≈ 74.6 µM) in the data set on Staphylococcus aureus [6]. Besides, in [5], the pKd was 7.22. Moreover, the pKi is 5.96 in data set [1], 7.30 in data set [2] and 6.85 at Biotin--protein ligase. In addition, in the data set on HepG2, the Activity result is listed as “Non-toxic”.
